Rows were chosen to be rich in hits. Some 2.6% of all compounds tested hit in one or more screens of this group.
Runt-CBFb FRET – inhibitors of RUNX1 Runt–CBFb binding, primary screen, biochemical, FRET, Cerulean-Runt, Venus-CBFb, uHTS. Runt-related transcription factor 1 (Homo sapiens) + Core-binding factor subunit beta …. Cerulean-Runt/Venus-CBFb FRET ratio 530/480, 1 h. inhibition, % at 20 µM. 220,000 tested, 0.46% active. AID 1496, 2009;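 active = inhibition over about 50% at 20 µM in the single-dose screen, limit read from the data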
Target sequence (Q01196 whole entry, looked up): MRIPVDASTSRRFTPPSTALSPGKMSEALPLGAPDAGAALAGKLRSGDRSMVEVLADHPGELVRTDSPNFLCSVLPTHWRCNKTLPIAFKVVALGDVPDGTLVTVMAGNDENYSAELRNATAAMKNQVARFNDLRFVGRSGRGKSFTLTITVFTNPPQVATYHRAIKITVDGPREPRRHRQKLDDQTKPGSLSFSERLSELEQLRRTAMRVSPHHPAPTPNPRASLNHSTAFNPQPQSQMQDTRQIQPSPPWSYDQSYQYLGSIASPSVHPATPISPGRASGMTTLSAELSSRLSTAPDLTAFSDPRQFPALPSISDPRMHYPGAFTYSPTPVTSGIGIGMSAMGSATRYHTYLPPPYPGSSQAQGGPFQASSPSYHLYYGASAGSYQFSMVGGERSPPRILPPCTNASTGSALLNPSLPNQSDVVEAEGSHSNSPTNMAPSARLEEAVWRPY
Target sequence (Q13951 whole entry, looked up): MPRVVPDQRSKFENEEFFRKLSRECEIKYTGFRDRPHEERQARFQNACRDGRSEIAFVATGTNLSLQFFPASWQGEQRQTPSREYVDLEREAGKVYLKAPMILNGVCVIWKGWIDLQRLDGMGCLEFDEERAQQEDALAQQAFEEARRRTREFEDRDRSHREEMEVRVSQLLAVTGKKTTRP
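Reagent – Venus-CBFb binding partner, 100 nM · Assay system – Cerulean-tagged RUNX1 Runt domain (FRET donor) fusion protein · Input – 100 nM per protein · Incubation – two 1 h room-temperature incubations shielded from light · Measured by – FRET fluorescence · Medium – Tris buffer pH 7.5 with salts and BSA · Benchmarks – unlabeled CBFb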
IMP-1 inhibitor – IMP-1 metallo-beta-lactamase inhibitors, primary screen, biochemical, epi-absorbance readout, Pseudomonas aeruginosa enzyme; 290,000 tested, 0.45% active; metallo-beta-lactamase IMP-1 (Pseudomonas aeruginosa); inhibition, % at 5.6 µM; purified IMP-1, nitrocefin hydrolysis, epi-absorbance fluorescence; AID 1556, 2009;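 active = inhibition above the mean plus 3 SD of all compounds in the same screening run, cut at about 4.5% in these data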
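Assay system: purified recombinant IMP-1 beta-lactamase. Input: IMP-1 0.2 nM before substrate addition. Buffer or medium: Zinc- and detergent-supplemented HEPES buffer, pH 7.1. Schedule: 25 °C, 15 min preincubation, 25 min reaction. Signal: Epi-absorbance fluorescence, 480 nm excitation, 530 nm emission. Evaluation: percent inhibition from optical density relative to buffer-blank wells.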
RanGTP-Impb inh – inhibitors of RanGTP-importin-beta interaction, primary screen, biochemical, FRET, CFP-Ran, YFP-importin-beta, homogeneous. 300,000 tested, 1.1% active. Ran GTPase (GTP-bound) - importin-beta complex. AID 2216, 2009. inhibition, % (concentration not given with the values). cell-free CFP-Ran/YFP-importin-beta FRET ratio;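 active = more than half of the replicate wells show a fall in the fluorescence ratio signal beyond about 16%, limit read from the data, passing the limit was not always enough; inconclusive = exactly half of the replicate wells pass the set limit; inactive = fewer than half of replicates pass the limit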
Runt-SMMHC FRET – inhibitors of RUNX1 Runt–CBFb-SMMHC binding, primary screen, biochemical, FRET, Cerulean-Runt, Venus-CBFb-SMMHC, uHTS; Runt-related transcription factor 1 (Homo sapiens) + Core-binding factor subunit beta …; Cerulean-Runt/Venus-CBFb-SMMHC FRET ratio 530/480, 1 h; inhibition, % at 20 µM; 220,000 tested, 0.74% active; AID 1434, 2008;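 active = mean inhibition across duplicate retests at 20 µM reaching about 50%, limit read from the data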;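 also: inhibitors lower the FRET ratio by blocking Runt binding to CBFb-SMMHC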
VIM-2 inh – VIM-2 metallo-beta-lactamase inhibitors, primary screen, biochemical, epi-absorbance readout, Pseudomonas aeruginosa enzyme. purified VIM-2, nitrocefin hydrolysis, epi-absorbance fluorescence. AID 1527, 2009. 290,000 tested, 0.89% active. inhibition, % at 5.6 µM;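 active = inhibition above the mean of all tested compounds plus 3 SD, cutoff set per screening run, cut at about 7.5% in these data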;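 also: red hydrolysis product quenches plate fluorescence so inhibitors raise well fluorescence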
YIC counter – YIC intramolecular FRET probe signal interference, dose response, counter-screen for RanGTP-importin-beta inhibitor project, biochemical, fluorescence FRET. shares compounds with RanGTP-Impb inh. Purified YIC probe, intramolecular FRET ratio YFP/CFP. IC50, µM. 1,000 tested, 40% active;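 active = fitted half-maximal inhibitory concentration no more than tenfold above the top dose tested; inconclusive = flat fit with 30 to 70% activity, or poor fit; inactive = half-maximal concentration beyond tenfold above the top dose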
A number is an active result.

For Nc1nc2nc(-c3ccc(OCc4ccccc4)cc3)cc(C(F)(F)F)n2n1 the results were Runt-CBFb FRET 80, IMP-1 inhibitor inactive, RanGTP-Impb inh 34, Runt-SMMHC FRET 92, VIM-2 inh inactive and YIC counter 5.
COc1ccc(NS(=O)(=O)c2ccc(C)c(C(=O)NCC(c3ccco3)N(C)C)c2)cc1 (stereo not given) was read as RanGTP-Impb inh inactive.
`C/C(=N\NC(=O)c1ccc([N+](=O)[O-])cc1)c1cc2ccccc2oc1=O` gave Runt-CBFb FRET inactive, IMP-1 inhibitor inactive, RanGTP-Impb inh inactive, Runt-SMMHC FRET inactive and VIM-2 inh inactive.
`CN(C(=O)c1cc(COc2ccc(F)c(F)c2)on1)C1CCOC1` (stereo not given) gave IMP-1 inhibitor inactive, RanGTP-Impb inh inactive and VIM-2 inh inactive.
For COC(=O)Cc1c(C)c2cc(Cl)c(OC(=O)c3ccco3)cc2oc1=O the results were Runt-CBFb FRET 98.1, IMP-1 inhibitor inactive, RanGTP-Impb inh 47.0, Runt-SMMHC FRET 141.3, VIM-2 inh inactive and YIC counter 20.9.
For N#Cc1c(N)n(CCNC(=O)c2ccc(Cl)cc2)c2nc3ccccc3nc12 the results were Runt-CBFb FRET 94, IMP-1 inhibitor inactive, RanGTP-Impb inh 28, Runt-SMMHC FRET inactive, VIM-2 inh inactive and YIC counter 2.
For COc1ccc2c(C)c(C(=O)N3CC[C@@H](N4CCC(O)CC4)[C@H](O)C3)oc2c1 the results were IMP-1 inhibitor inactive, RanGTP-Impb inh 16.0, VIM-2 inh inactive and YIC counter inactive.
Screening CCc1cc(=O)oc2c(CNCc3ccc(OC)cc3OC)c(O)c(Cl)cc12 returned IMP-1 inhibitor inactive, RanGTP-Impb inh 34, VIM-2 inh inactive and YIC counter 32.
COc1ccc(CCNc2c3ccccc3nc3ccccc23)cc1OC was read as Runt-CBFb FRET 110, IMP-1 inhibitor inactive, RanGTP-Impb inh 43, Runt-SMMHC FRET 134, VIM-2 inh inactive and YIC counter 14.
`N=C(N)SCc1nc2ccccc2c(=O)n1-c1ccccc1Cl` gave Runt-CBFb FRET inactive, IMP-1 inhibitor inactive, RanGTP-Impb inh 26, Runt-SMMHC FRET inactive, VIM-2 inh inactive and YIC counter inactive.
For CSc1ccc(/C=C(/Sc2nnc(-c3ccccc3)o2)C(=O)O)cc1 the results were Runt-CBFb FRET inactive, IMP-1 inhibitor inactive, RanGTP-Impb inh 25.0, Runt-SMMHC FRET inactive, VIM-2 inh inactive and YIC counter 41.
Screening c1ccc(Nc2nc3ccccc3n3nnnc23)cc1 returned Runt-CBFb FRET inactive, IMP-1 inhibitor inactive, RanGTP-Impb inh 36, Runt-SMMHC FRET inactive, VIM-2 inh inactive and YIC counter 24.
Screening CC(C)c1cc(NCCCN2CCOCC2)n2c(nc3ccccc32)c1C#N returned Runt-CBFb FRET inactive, IMP-1 inhibitor inactive, RanGTP-Impb inh inconclusive, Runt-SMMHC FRET inactive and VIM-2 inh inactive.
For CCC(C)OC(=O)C[N+](C)(C)CCOC1CC2CCC1(C)C2(C)C (stereo not given) the results were Runt-CBFb FRET inactive, IMP-1 inhibitor inactive, RanGTP-Impb inh 22.4, Runt-SMMHC FRET inactive, VIM-2 inh inactive and YIC counter inactive.
COc1ccccc1/C=c1\sc2nc(-c3cccs3)nn2c1=O was read as IMP-1 inhibitor inactive and VIM-2 inh inactive.
Cn1nc(C(C)(C)C)cc1C(=O)NCc1ccc2c(c1)OCO2 was read as IMP-1 inhibitor inactive, RanGTP-Impb inh inactive and VIM-2 inh inactive.
`O=C(COC(=O)CN1C(=O)c2ccccc2C1=O)NC1CCCC1` gave IMP-1 inhibitor inactive, RanGTP-Impb inh inactive and VIM-2 inh inactive.
For Cc1cccc(Nc2nnc(SCC(=O)NCc3cccs3)s2)c1 the results were Runt-CBFb FRET inactive, IMP-1 inhibitor inactive, RanGTP-Impb inh inactive, Runt-SMMHC FRET inactive and VIM-2 inh inactive.
